In ChEMBL document CHEMBL1777703, “Synthesis and Biological Evaluation of Muraymycin Analogues Active against Anti-Drug-Resistant Bacteria” (ACS Med Chem Lett, 2010):
pIC50: −log10 of the molar value. Converted amounts (≈) assume the structure as drawn.

Assays:
HepG2 = test: Cytotoxicity against human HepG2 cells after 48 hrs by WST-8 assay; format: cell-based; settings: hepg2, 48 h
Enterococcus faecium [1] = test: Antibacterial activity against vancomycin-resistant Enterococcus faecium SR7917 after 20 hrs by broth microdilution method; format: functional; settings: SR7917, 20 h
Summary of the method: (§1)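 MIC by broth microdilution following NCCLS guidance in cation-adjusted Mueller-Hinton broth. Compounds tested as serial 2-fold dilutions, tested up to 64 μg/mL. Each well inoculated with 5 × 10^4 CFU of the strain in 0.1 mL. Incubation at 35 °C for 20 h, after which the MIC was scored.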

Staphylococcus aureus [2] = test: Antibacterial activity against methicillin-resistant Staphylococcus aureus SR3637 after 20 hrs by broth microdilution method; format: functional; settings: SR3637, 20 h; summary of the method: as §1
Enterococcus faecium [3] = test: Antibacterial activity against Enterococcus faecium ATCC 19434 after 20 hrs by broth microdilution method; format: functional; settings: ATCC 19434, 20 h; summary of the method: as §1
Enterococcus faecalis [4] = test: Antibacterial activity against Enterococcus faecalis ATCC 29212 after 20 hrs by broth microdilution method; format: functional; settings: ATCC 29212, 20 h
Summary of the method: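 MIC by NCCLS broth microdilution in cation-adjusted Mueller-Hinton broth with serial 2-fold compound dilutions. Inoculum 5 × 10^4 CFU per strain in 0.1 mL. Incubated 35 °C for 20 h before scoring.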

Staphylococcus aureus [5] = test: Antibacterial activity against methicillin-susceptible Staphylococcus aureus ATCC 29213 after 20 hrs by broth microdilution method; format: functional; settings: ATCC 29213, 20 h; summary of the method: as §1
Enterococcus faecalis [6] = test: Antibacterial activity against vancomycin-resistant Enterococcus faecalis SR7914 after 20 hrs by broth microdilution method; format: functional; settings: SR7914, 20 h; summary of the method: as §1
[7] = biological target: T1, Phospho-N-acetylmuramoyl-pentapeptide-transferase (Bacillus subtilis (strain 168), UniProt Q03521); test: Inhibition of purified Bacillus subtilis MraY assessed as incorporation of MurNAc-[14C]pentapeptide into lipid 1 after 30 mins
T1 sequence (Q03521 whole entry): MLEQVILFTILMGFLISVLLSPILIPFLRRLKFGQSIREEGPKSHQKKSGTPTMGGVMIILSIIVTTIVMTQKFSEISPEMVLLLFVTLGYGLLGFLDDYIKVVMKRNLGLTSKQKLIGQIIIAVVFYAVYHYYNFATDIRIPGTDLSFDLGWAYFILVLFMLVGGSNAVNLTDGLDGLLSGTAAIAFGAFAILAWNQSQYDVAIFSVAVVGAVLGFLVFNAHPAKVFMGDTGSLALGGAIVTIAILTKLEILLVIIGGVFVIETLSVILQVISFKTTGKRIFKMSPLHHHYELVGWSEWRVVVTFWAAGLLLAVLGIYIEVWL
Summary of the method: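 Purified B. subtilis MraY. Final mix: 100 mM Tris-HCl pH 7.5, 40 mM MgCl2, 1.1 mM C55-P, 250 mM NaCl, 0.25 mM UDP-MurNAc-[14C]pentapeptide (337 Bq), 8.4 mM N-lauroyl sarcosine. Incubated 30 min at 37 °C. Substrate and lipid I separated by silica TLC and quantified by radioactivity scanning. IC50 calculated relative to an inhibitor-free control.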

| Structure (SMILES) | Activity (HepG2) | MIC (Enterococcus faecium [1]) [µg/mL] | MIC (Staphylococcus aureus [2]) [µg/mL] | MIC (Enterococcus faecium [3]) [µg/mL] | MIC (Enterococcus faecalis [4]) [µg/mL] | MIC (Staphylococcus aureus [5]) [µg/mL] | MIC (Enterococcus faecalis [6]) [µg/mL] | pIC50 [7] |
| --- | --- | --- | --- | --- | --- | --- | --- | --- |
| CC(C)[C@H](NC(=O)N[C@H](C(=O)N[C@H](CCCCCCCc1ccc(-c2ccccc2)cc1)C(=O)NCCCN[C@H](C(=O)O)[C@H](O[C@@H]1O[C@H](CN)[C@@H](O)[C@H]1O)C1O[C@@H](n2ccc(=O)[nH]c2=O)[C@H](O)[C@@H]1O)[C@@H]1CCNC(=N)N1)C(=O)O (single isomer, unassigned) | Non-toxic | 4 (≈ 3.6 µM) | 16 (≈ 14.4 µM) | 4 (≈ 3.6 µM) | 8 (≈ 7.21 µM) | 8 (≈ 7.21 µM) | 16 (≈ 14.4 µM) | – |
| CC(C)[C@H](NC(=O)N[C@H](C(=O)N[C@@H](CCCCCCCc1ccc(-c2ccccc2)cc1)C(=O)NCCCN[C@H](C(=O)O)[C@H](O[C@@H]1O[C@H](CN)[C@@H](O)[C@H]1O)C1O[C@@H](n2ccc(=O)[nH]c2=O)[C@H](O)[C@@H]1O)[C@@H]1CCNC(=N)N1)C(=O)O (single isomer, unassigned) | Non-toxic | 8 (≈ 7.21 µM) | 4 (≈ 3.6 µM) | 4 (≈ 3.6 µM) | 4 (≈ 3.6 µM) | 4 (≈ 3.6 µM) | 16 (≈ 14.4 µM) | – |
| CN[C@H](CC(C)C)C(=O)N[C@H]1C(=O)N[C@@H](CC(N)=O)C(=O)N[C@H]2C(=O)N[C@H]3C(=O)N[C@H](C(=O)N[C@H](C(=O)O)c4cc(O)cc(O)c4-c4cc3ccc4O)[C@H](O)c3ccc(c(Cl)c3)Oc3cc2cc(c3O[C@@H]2O[C@H](CO)[C@@H](O)[C@H](O)[C@H]2O[C@H]2C[C@](C)(N)[C@H](O)[C@H](C)O2)Oc2ccc(cc2Cl)[C@H]1O [VANCOMYCIN] | – | > 64 | – | – | 1 (≈ 0.69 µM) | – | > 64 | – |
| CC(C)C[C@H](NC(=O)[C@@H](NC(=O)N[C@H](C(=O)O)C(C)C)[C@@H]1CCNC(=N)N1)C(=O)NCCCN[C@H](C(=O)O)[C@H](O[C@@H]1O[C@H](CN)[C@@H](O)[C@H]1O)[C@H]1O[C@@H](n2ccc(=O)[nH]c2=O)[C@H](O)[C@@H]1O [MURAMYCIN D2] | – | > 64 | > 64 | > 64 | > 64 | > 64 | > 64 | 8.00 |
| CCCCCCOc1ccc(-c2ccc([C@H](NC(=O)[C@@H](NC(=O)N[C@H](C(=O)O)C(C)C)[C@@H]3CCNC(=N)N3)C(=O)NCCCN[C@H](C(=O)O)[C@H](O[C@@H]3O[C@H](CN)[C@@H](O)[C@H]3O)C3O[C@@H](n4ccc(=O)[nH]c4=O)[C@H](O)[C@@H]3O)cc2)cc1 (single isomer, unassigned) | Non-toxic | 4 (≈ 3.6 µM) | 8 (≈ 7.19 µM) | 4 (≈ 3.6 µM) | 8 (≈ 7.19 µM) | 4 (≈ 3.6 µM) | 8 (≈ 7.19 µM) | – |
| CCCCCCOc1ccc(-c2ccc([C@@H](NC(=O)[C@@H](NC(=O)N[C@H](C(=O)O)C(C)C)[C@@H]3CCNC(=N)N3)C(=O)NCCCN[C@H](C(=O)O)[C@H](O[C@@H]3O[C@H](CN)[C@@H](O)[C@H]3O)C3O[C@@H](n4ccc(=O)[nH]c4=O)[C@H](O)[C@@H]3O)cc2)cc1 (single isomer, unassigned) | Non-toxic | 8 (≈ 7.19 µM) | 16 (≈ 14.4 µM) | 4 (≈ 3.6 µM) | 16 (≈ 14.4 µM) | 16 (≈ 14.4 µM) | 16 (≈ 14.4 µM) | – |
| CCCCCCCCCCCCN[C@H](C(=O)O)[C@H](O[C@@H]1O[C@H](CN)[C@@H](O)[C@H]1O)[C@H]1O[C@@H](n2ccc(=O)[nH]c2=O)[C@H](O)[C@@H]1O | – | 64 (≈ 104 µM) | > 64 | 64 (≈ 104 µM) | 32 (≈ 51.9 µM) | > 64 | 64 (≈ 104 µM) | 5.30 |
| CCCCCCCCCCCCCCC[C@@H](NC(=O)[C@@H](NC(=O)N[C@H](C(=O)O)C(C)C)[C@@H]1CCN=C(N)N1)C(=O)NCCCN[C@H](C(=O)O)[C@H](O[C@@H]1O[C@H](CN)[C@@H](O)[C@H]1O)C1O[C@@H](n2ccc(=O)[nH]c2=O)[C@H](O)[C@@H]1O (single isomer, unassigned) | Non-toxic | 0.25 (≈ 0.234 µM) | 4 (≈ 3.74 µM) | 0.5 (≈ 0.467 µM) | 2 (≈ 1.87 µM) | 2 (≈ 1.87 µM) | 4 (≈ 3.74 µM) | 6.13 |
| CCCCOc1ccc(-c2ccc(CC[C@H](NC(=O)[C@@H](NC(=O)N[C@H](C(=O)O)C(C)C)[C@@H]3CCNC(=N)N3)C(=O)NCCCN[C@H](C(=O)O)[C@H](O[C@@H]3O[C@H](CN)[C@@H](O)[C@H]3O)C3O[C@@H](n4ccc(=O)[nH]c4=O)[C@H](O)[C@@H]3O)cc2)cc1 (single isomer, unassigned) | Non-toxic | 32 (≈ 28.8 µM) | 32 (≈ 28.8 µM) | 16 (≈ 14.4 µM) | 16 (≈ 14.4 µM) | 16 (≈ 14.4 µM) | 64 (≈ 57.5 µM) | – |
| CC(C)C[C@@H](NC(=O)[C@@H](NC(=O)N[C@H](C(=O)O)C(C)C)[C@@H]1CCN=C(N)N1)C(=O)NCCCN[C@H](C(=O)O)[C@H](O[C@@H]1O[C@H](CN)[C@@H](O)[C@H]1O)C1O[C@@H](n2ccc(=O)[nH]c2=O)[C@H](O)[C@@H]1O (single isomer, unassigned) | – | > 64 | > 64 | > 64 | > 64 | > 64 | > 64 | 7.05 |
| CCCCCCCCCCCCCCC[C@H](NC(=O)[C@@H](NC(=O)N[C@H](C(=O)O)C(C)C)[C@@H]1CCN=C(N)N1)C(=O)NCCCN[C@H](C(=O)O)[C@H](O[C@@H]1O[C@H](CN)[C@@H](O)[C@H]1O)C1O[C@@H](n2ccc(=O)[nH]c2=O)[C@H](O)[C@@H]1O (single isomer, unassigned) | Non-toxic | 2 (≈ 1.87 µM) | 4 (≈ 3.74 µM) | 4 (≈ 3.74 µM) | 4 (≈ 3.74 µM) | 2 (≈ 1.87 µM) | 4 (≈ 3.74 µM) | 6.48 |
| CCCCOc1ccc(-c2ccc(CC[C@@H](NC(=O)[C@@H](NC(=O)N[C@H](C(=O)O)C(C)C)[C@@H]3CCNC(=N)N3)C(=O)NCCCN[C@H](C(=O)O)[C@H](O[C@@H]3O[C@H](CN)[C@@H](O)[C@H]3O)C3O[C@@H](n4ccc(=O)[nH]c4=O)[C@H](O)[C@@H]3O)cc2)cc1 (single isomer, unassigned) | Non-toxic | 8 (≈ 7.19 µM) | 64 (≈ 57.5 µM) | 4 (≈ 3.6 µM) | 32 (≈ 28.8 µM) | 64 (≈ 57.5 µM) | 64 (≈ 57.5 µM) | – |
